The target of series [1] is Dihydrofolate reductase (Lactobacillus casei, UniProt P00381). Put plainly: Inhibition of MTX-resistant Lactobacillus casei dihydrofolate reductase. The arrangement: species or system Lacticaseibacillus casei.
Series [2] relates to Mus musculus. Put plainly: Toxicity in BDF/1 hybrid mouse xenografted with mouse L1210 cells assessed as optimal nontoxic dose administered q3d on day 1, 4 and 7. The conditions noted are these: in vivo. The series is classed as organism-based. The procedure, abridged: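 Male BDF/1 hybrid mice received 10^5 L-1210 leukemia cells ip. Test agents in 0.1 M phosphate buffer (pH 8) were given ip 24 h after implantation (day 1) and again on days 4 and 7. The optimal nontoxic dose is expressed as mg/kg × 3; where marked, it is the highest nontoxic dose tested.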

Series [3] deals with CCRF-CEM. In words: Cytotoxicity against human CCRF-CEM cells. The conditions noted are these: read-out: ID50 (the source's name). The series is classed as functional.
Series [4] deals with Lacticaseibacillus rhamnosus. Put plainly: Antimicrobial activity against Lactobacillus casei ATCC 7469 assessed as growth inhibition. The series is classed as functional.
The target of series [5] is T1, Thymidylate synthase (Lactobacillus casei, UniProt P00469).
T1 sequence (P00469 whole entry): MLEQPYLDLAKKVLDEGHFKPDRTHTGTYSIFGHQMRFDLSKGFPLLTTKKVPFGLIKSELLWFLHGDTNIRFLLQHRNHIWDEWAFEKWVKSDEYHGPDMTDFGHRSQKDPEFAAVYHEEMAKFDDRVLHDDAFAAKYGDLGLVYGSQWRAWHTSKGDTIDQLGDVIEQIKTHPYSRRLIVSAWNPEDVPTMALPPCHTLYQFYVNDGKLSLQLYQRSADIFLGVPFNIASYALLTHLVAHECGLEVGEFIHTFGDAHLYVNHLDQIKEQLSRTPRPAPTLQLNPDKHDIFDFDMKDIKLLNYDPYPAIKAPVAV
In words: Inhibition of MTX-resistant Lactobacillus casei thymidylate synthetase. The arrangement: species or system Lacticaseibacillus casei.

The subject of series [6] is L1210. In words: Antitumor activity against mouse L1210 cells allografted in BDF/1 hybrid mouse assessed as increase in life span relative to control. It is filed as functional. The procedure, abridged:
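Male BDF/1 hybrid mice inoculated ip with 10^5 L-1210 leukemia cells; test agents dissolved in 0.1 M phosphate buffer (pH 8), given ip 24 h after implantation (day 1) and on days 4 and 7. Median survival times of treated (T) and control (C) groups compared; % ILS = 100 × (T/C − 1).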

The nature of series [7]: Toxicity in BDF/1 hybrid mouse xenografted with mouse L1210 cells administered q3d on day 1, 4 and 7. It is filed as organism-based. The conditions noted are these: in vivo. The procedure, abridged: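 Male BDF/1 hybrid mice carrying ip-inoculated L-1210 cells (10^5) dosed ip on days 1, 4 and 7 (first dose 24 h post-implant) with compound in 0.1 M phosphate buffer, pH 8. Value expressed as optimal nontoxic dose in mg/kg ×3; where the top level tested was nontoxic, the highest nontoxic dose tested is given.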

In brackets after ≈: the same amount, converted by molar mass.

One may read the GI50 as the concentration giving 50% growth inhibition. The term ILS denotes the gain in survival time of treated over control animals, in per cent.

Chain of Dihydrofolate reductase (P00381 whole entry): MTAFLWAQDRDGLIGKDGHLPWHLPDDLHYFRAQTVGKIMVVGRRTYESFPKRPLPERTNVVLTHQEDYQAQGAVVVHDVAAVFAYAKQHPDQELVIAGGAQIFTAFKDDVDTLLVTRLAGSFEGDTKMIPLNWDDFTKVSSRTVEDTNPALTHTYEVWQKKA

With `CN(CC1=Nc2c(N)nc(N)nc2NC1)c1ccc(C(=O)N[C@@H](CCC(=O)O)C(=O)O)cc1`, the IC50 in series [1] was 20 nM; in series [3] it was 0.021 µg/mL (≈ 0.046 µM); in series [5] it was 1000 nM. In addition, the Activity in series [2] amounted to 30 mg/kg. Besides, the concentration for 50% growth inhibition (GI50) in series [4] was 0.02 nM. The ILS in series [6] came out at 9%.

As for `CN(CC1=Nc2c(N)nc(N)nc2N(C)C1)c1ccc(C(=O)N[C@@H](CCC(=O)O)C(=O)O)cc1`, the IC50 came to 140 nM in series [1], 0.23 µg/mL (≈ 0.489 µM) in series [3] and 4000 nM in series [5]. Further, in series [2], the Activity turned out to be 300 mg/kg. Besides, the GI50 in series [4] turned out to be 0.1 nM. Further, in series [6], the ILS is on record as 27%.

Turning to `CCN1CC(CN(C)c2ccc(C(=O)N[C@@H](CCC(=O)O)C(=O)O)cc2)=Nc2c(N)nc(N)nc21`, the IC50 came to 900 nM in series [1], 0.27 µg/mL (≈ 0.557 µM) in series [3] and 20000 nM in series [5]. Besides, the GI50 in series [4] was 0.35 nM. The ILS in series [6] came out at 18%. The MTD in series [7] was 400 mg/kg.

Regarding `CCCCN1CC(CN(C)c2ccc(C(=O)N[C@@H](CCC(=O)O)C(=O)O)cc2)=Nc2c(N)nc(N)nc21`, the figures for the IC50 in series [1], in series [3] and in series [5] were 380 nM, 0.23 µg/mL (≈ 0.449 µM) and 19000 nM, respectively. The Activity in series [2] came out at 100 mg/kg. Moreover, the GI50 in series [4] came to 1.2 nM. Besides, the increase in life span (ILS) in series [6] amounted to 25%.

Regarding `CCCCCCN1CC(CN(C)c2ccc(C(=O)N[C@@H](CCC(=O)O)C(=O)O)cc2)=Nc2c(N)nc(N)nc21`, the IC50 in series [1] was determined as 1800 nM; in series [3] it was 0.58 µg/mL (≈ 1.07 µM); in series [5] it was 43000 nM. Besides, the GI50 in series [4] stood at 0.27 nM. Moreover, in series [6], the ILS is 0%. In series [7], the MTD amounted to 400 mg/kg.

As for `CN(CC1=Nc2c(N)nc(N)nc2N(CC2CCCCC2)C1)c1ccc(C(=O)N[C@@H](CCC(=O)O)C(=O)O)cc1`, the IC50 stood at 870 nM in series [1], 0.14 µg/mL (≈ 0.253 µM) in series [3] and 17000 nM in series [5]. Further, in series [2], the Activity was 300 mg/kg. Also, the GI50 in series [4] amounted to 3.5 nM. Besides, the ILS in series [6] is recorded as 27%.

Consider `CN(CC1=Nc2c(N)nc(N)nc2N(Cc2ccccc2)C1)c1ccc(C(=O)N[C@@H](CCC(=O)O)C(=O)O)cc1`, for which the values for the IC50 in series [1], in series [3] and in series [5] were 740 nM, 0.78 µg/mL (≈ 1.43 µM) and 8000 nM, respectively. In addition, the GI50 in series [4] stood at 0.35 nM. The ILS in series [6] came to 25%. Further, the MTD in series [7] was 400 mg/kg.

For the compound `CN(CC1=Nc2c(N)nc(N)nc2N(Cc2ccc(Cl)c(Cl)c2)C1)c1ccc(C(=O)N[C@@H](CCC(=O)O)C(=O)O)cc1`, the IC50 was 3600 nM in series [1], above 1 µg/mL in series [3] and 13000 nM in series [5]. Moreover, the GI50 in series [4] worked out at 19.4 nM. The increase in lifespan (ILS) in series [6] is reported as 36%. The compound further gave an MTD in series [7] of 400 mg/kg.

For the compound `CN(CC1=Nc2c(N)nc(N)nc2N(Cc2cccc3ccccc23)C1)c1ccc(C(=O)N[C@@H](CCC(=O)O)C(=O)O)cc1`, the IC50 in series [1] was 4500 nM; in series [3] it was above 1 µg/mL; in series [5] it was 16000 nM. The GI50 in series [4] is 0.47 nM. In addition, the ILS in series [6] is on record as 0%. For the same compound, in series [7], the MTD is 400 mg/kg.

For the compound `CN(CC1CNc2nc(N)nc(N)c2N1)c1ccc(C(=O)N[C@@H](CCC(=O)O)C(=O)O)cc1` (some centres not stated), the IC50 in series [1] turned out to be 200 nM; in series [5], 5000 nM. For the same compound, the GI50 in series [4] was 0.14 nM.

For the compound `CN(CC1CN(C)c2nc(N)nc(N)c2N1)c1ccc(C(=O)N[C@@H](CCC(=O)O)C(=O)O)cc1` (some centres not stated), the IC50 was determined as 2500 nM in series [1], 0.14 µg/mL (≈ 0.296 µM) in series [3] and 39000 nM in series [5]. Further, the Activity in series [2] was determined as 200 mg/kg. Also, the GI50 in series [4] was determined as 1.4 nM. Besides, in series [6], the increase in life span (ILS) is reported as 9%.

As to `CN(Cc1cnc2nc(N)nc(N)c2n1)c1ccc(C(=O)N[C@@H](CCC(=O)O)C(=O)O)cc1` [METHOTREXATE], in series [2], the Activity came out at 15 mg/kg. The IC50 in series [3] was 0.018 µg/mL (≈ 0.0396 µM). In addition, in series [4], the GI50 stood at 0.04 nM. Moreover, in series [6], the ILS is 70%.

The values above are taken from ChEMBL document CHEMBL3271957 (J Med Chem, 1977).
